Measurements of several laboratories.
Lines come from different studies, so protocols differ.
Cell line: K562
Observed: cell growth or viability

| Structure (SMILES) | method | time | IC50 [µM] |
| --- | --- | --- | --- |
| O=c1cc(OCc2cc(-c3ccc(Cl)cc3Cl)no2)c2ccccc2o1 | MTS | 72 h | > 100 |
| CC(C)[C@@H]1NC(=O)/C(=C/c2cnc[nH]2)NC1=O | MTT |  | > 15 |
| COc1ccc(Nc2ncnc3c2ncn3Cc2ccc(C(=O)Nc3ccccc3N)cc2)cc1 | MTT | 72 h | > 50 |
| COc1cccc2c1C(=O)c1c(O)c3c(c(O)c1C2=O)C[C@@](O)(C(=O)CO)C[C@@H]3O[C@H]1C[C@H](N)[C@H](O)[C@H](C)O1 |  | 96 h | 0.13 |
| c1ccc(-c2cc(CNc3cccc4cccnc34)on2)cc1 | MTS | 72 h | > 100 |
| CC(C)[C@@H]1NC(=O)[C@H](Cc2c[nH]cn2)NC1=O | MTT |  | > 15 |
| O=C(NO)c1ccc(Cn2cnc3c(Nc4ccc(Br)cc4F)ncnc32)cc1 | MTT | 72 h | 5.18 |
| CN1CCC(NC2CCc3[nH]c4c(C(N)=O)ccc(-c5ccccc5Cl)c4c3C2)CC1 (stereo not shown) |  |  | 0.0214 |
| O=C(NO)c1ccc(Cn2cnc3c(Nc4cccc([N+](=O)[O-])c4)ncnc32)cc1 | MTT | 72 h | 10.4 |
| FC(F)(F)c1ccc(-c2cc(CNc3cccc4cccnc34)on2)cc1 | MTS | 72 h | > 100 |
